Active and inactive are the calls of the source.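 How the source made its calls: active means compounds whose self-toxic dose exceeds tenfold the dose that restores mitoxantrone killing of resistant cells; inactive means the rest.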
Test system: Igrov ABCG2 cells + mitoxantrone, trypan blue viability, 3 d
Assay: ABCG2-mediated mitoxantrone resistance reversal, SAR follow-up, Igrove cells, trypan blue, SAR set 2 (AID 504477)
Summary of the method: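 System: ABCG2-expressing Igrove cells. Input: 100,000 cells per mL. Reagent: fixed mitoxantrone level. Dosing: test compound concentration series […] 1-100 µM. Times: compound exposure 3 days. Measured by: trypan blue counts by light microscopy.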

Structure (SMILES)	CC50
COc1ccccc1-c1cc(N2CCN(C(=O)c3ccoc3)CC2)n2nc(-c3ccccc3)cc2n1	> 7.62 µM (inactive)
O=C(c1ccoc1)N1CCN(c2cc(-c3ccco3)nc3cc(-c4ccco4)nn23)CC1	> 100 µM
COc1ccc(-c2cc3nc(-c4ccco4)cc(N4CCN(C(=O)c5ccoc5)CC4)n3n2)cc1	> 100 µM
CC(=O)N1CCN(c2cc(-c3ccco3)nc3cc(-c4cccc(Cl)c4)nn23)CC1	> 100 µM
CC(=O)N1CCN(c2cc(-c3ccco3)nc3cc(-c4ccccc4)nn23)CC1	> 100 µM
COc1cccc(-c2cc3nc(-c4ccco4)cc(N4CCN(C(C)=O)CC4)n3n2)c1	> 100 µM
